# Source: PubChem (several laboratories)
# This is a sample that favours compounds with a hit; in the whole collection about 9.6% have one here.
# TNAP inh hi DEA = inhibitors of human TNAP at high phosphate acceptor concentration; 200,000 tested, 0.03% active; inhibition, % at 20 µM; P05186; AID 1135; purified TNAP, CDP-star luminescence, 1 M DEA;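 active = over 50% inhibition of tissue-nonspecific alkaline phosphatase at 20 µM in the single-dose screen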;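 also: plate controls were DMSO wells for no effect and EDTA-quenched wells as full inhibition for full effect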
# Target sequence (P05186 whole entry, looked up): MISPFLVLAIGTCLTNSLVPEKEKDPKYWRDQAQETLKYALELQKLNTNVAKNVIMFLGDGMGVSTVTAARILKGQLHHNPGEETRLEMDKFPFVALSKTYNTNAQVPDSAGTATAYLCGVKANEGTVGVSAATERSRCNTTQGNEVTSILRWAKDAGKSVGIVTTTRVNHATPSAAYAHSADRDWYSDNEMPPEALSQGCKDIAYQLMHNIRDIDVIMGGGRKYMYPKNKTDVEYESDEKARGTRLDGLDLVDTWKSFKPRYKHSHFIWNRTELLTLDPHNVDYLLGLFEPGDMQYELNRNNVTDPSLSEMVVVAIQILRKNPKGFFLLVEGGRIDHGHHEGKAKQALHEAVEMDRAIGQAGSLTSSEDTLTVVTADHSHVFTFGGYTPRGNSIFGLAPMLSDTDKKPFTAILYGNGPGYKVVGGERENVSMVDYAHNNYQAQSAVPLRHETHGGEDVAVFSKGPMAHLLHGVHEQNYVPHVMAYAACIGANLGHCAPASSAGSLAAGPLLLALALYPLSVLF
# Lmaj promast = reduces viability of Leishmania major promastigotes; resazurin fluorescence viability; inhibition, % at 10 µM; 200,000 tested, 9% active; AID 1063; in the data active = inhibition above about 50%;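 also: promastigotes grown with compound for 44 hours at 28 °C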
# TNAP inh no acc = TNAP (human) inhibition, acceptor-free conditions; P05186; purified TNAP, CDP-star luminescence, 30 min; inhibition, % at 20 µM; 200,000 tested, 0.26% active;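 active = tissue-nonspecific alkaline phosphatase inhibition above about 50% at 20 µM in the single-dose screen, limit read from the data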;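 also: 0% = DMSO negative control and 100% = EDTA positive control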
# PTEN del growth = growth suppressors of cells with PTEN tumor suppressor deletion | HCT116 PTEN-null viability, CellTiter-Glo, 60 h; stronger effect = lower value | viability, % at 10 µM | 140,000 tested, 1.2% active;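 active = viability at or below a set limit, 4 SD under the median of all tested compounds, cut at about 3.7% in these data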;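 also: PTEN knockout HCT116 line with beta catenin targeted HCT116 as companion control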
# TNAP act hi DEA = activators of human TNAP at high phosphate acceptor concentration. activation factor at 20 µM. P05186. 200,000 tested, under 10 active. AID 1136. purified TNAP, CDP-star luminescence, 1 M DEA, 30 min; stronger effect = higher value; 0 = EDTA background, 1 = DMSO-only activity;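 active = activation factor at least 2 at 20 µM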
#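 Measured by: Luminescent substrate turnover signal | Test system: Human TNAP | Input: TNAP 1/800 final | Dosing: 20 µM single point | Schedule: 30 min, room temperature | Controls: EDTA wells as negative control, DMSO wells as positive control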
# HCT116 bCat-KO = beta-catenin-lacking colon tumor cell growth suppression. viability, % at 10 µM. HCT116 beta-catenin knockout viability, CellTiter-Glo, 60 h; stronger effect = lower value. 140,000 tested, 1.5% active;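 active = viability at or under a set limit, the compound median less 4 SD, cut at about 6% in these data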;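 also: 0% = Hyamine 1622 control at 20 µM and 100% = untreated cell control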
# Numbers without * were called inactive; / = not tested or not shown.
SMILES,TNAP inh hi DEA,Lmaj promast,TNAP inh no acc,PTEN del growth,TNAP act hi DEA,HCT116 bCat-KO
O=c1c(-c2ccc(O)cc2)coc2cc(OC3OC(CO)C(O)C(O)C3O)ccc12 (stereo not given),-6,-5,-10,88,1.1,93
O=C(CN1N=C(c2ccccc2)CCC1=O)NCc1ccco1,4,-6,4,106,1,94
O=C(COC(=O)c1ccc(Cl)c(S(=O)(=O)N2CCc3ccccc3C2)c1)Nc1ncc(Cl)cc1Cl,4,81*,-7,103,1,104
c1ccc(-c2ccccc2OCCCN2CCCCCC2)cc1,-7,98*,-12,/,1.1,/
CCOC(=O)N1CCN(CCC(=O)Nc2cc(OC)cc(OC)c2)CC1,2,52*,-5,95,1,104
Cc1cc(OCCCCCN2CCCC2)ccc1Cl,-1,99*,-4,/,1,/
CC(=O)N1CCc2cc(S(=O)(=O)N3CCOCC3)ccc21,-8,-3,-15,96,1.1,92
COCc1cc(C)nc(N/N=C/c2ccc(-c3ccc(Cl)cc3[N+](=O)[O-])o2)c1C#N,8,1,-9,/,0.9,/
CC(C)(O)C#Cc1ccc(CN2CCN(Cc3ccccc3)C(CCO)C2)cc1 (stereo not given),-6,8,-8,/,1.1,/
O=C1C(=O)c2ccc(-c3ccccc3)cc2-c2ccccc21,2,100*,-3,0.1*,1,0.1*
COc1ccc(Cl)cc1NC(=O)CN(c1ccccc1)S(=O)(=O)N(C)C,-7,100*,-9,52,1.1,54
COc1ccc(OC)c(C(=O)C2COC(=O)C2)c1 (stereo not given),-1,56*,-6,38,1,34
Cc1cccc(OCCCCCNCCO)c1,-3,99*,-3,/,1,/
c1ccc2c(c1)oc1c(NCCCN3CCOCC3)ncnc12,-8,96*,-17,84,1.1,92
Cc1ccc(NC(=O)COC(=O)c2ccc([N+](=O)[O-])o2)cc1S(=O)(=O)N1CCCCC1,-6,-5,-18,/,1.1,/
CC(=O)c1c(COC(=O)c2ccncc2)nc2ccccc2[n+]1[O-],2,-3,-4,94,1,97
Cc1c(Br)cc(C(=O)OC2CCN(C)CC2)c(C)c1C,-7,86*,-2,83,1.1,76
COc1ccc(OC)c(NC(=O)c2cc3n(n2)C(C(F)(F)F)CC(c2ccc4c(c2)OCO4)N3)c1 (stereo not given),1,27,-2,/,1,/
O=C(CSc1nnc(COc2ccc(Cl)cc2)o1)N1c2ccccc2CCc2ccccc21,-4,67*,-6,38,1,29
O=C(CSc1nnc(-c2ccncc2)n1Cc1ccco1)OC1CCCCC1,-8,81*,-11,85,1.1,86
O=C1CCCC2=C1C(c1ccccc1)C1C(=O)c3ccccc3C1=N2 (stereo not given),10,62*,10,67,0.9,71
Fc1ccc2[nH]c3c(N4CCN(c5ccccc5)CC4)ncnc3c2c1,-2,22,-10,56,1,74
c1ccc(-c2c(-c3ccccc3)n(Cc3ccco3)c3ncnc(NCCCn4ccnc4)c23)cc1,-13,100*,-205,54,1.1,59
CCCNC(=O)[C@H](C)NC(=O)c1ccc(Br)cc1,-6,13,-12,/,1.1,/
Oc1ccc(C2=NNC(=NCc3ccc4c(c3)OCO4)SC2)c(O)c1,7,-5,23,17,0.9,17
SMILES,TNAP inh hi DEA,Lmaj promast,TNAP inh no acc,PTEN del growth,TNAP act hi DEA,HCT116 bCat-KO
O=C(CCl)N(Cc1ccccc1)c1ccccc1,-1,79*,-2,/,1,/
O=C(CN1C(=O)c2ccccc2C1=O)c1ccccc1,2,-1,-7,104,1,108
COc1ccc(C2C(C#N)=C(N)Oc3n[nH]c(C)c32)cc1Cn1nc(C)c([N+](=O)[O-])c1C (stereo not given),3,6,-2,86,1,96
C/C(=N\NC(=O)COc1ccccc1-c1ccccc1)c1ccccn1,-2,100*,-5,/,1,/
Cc1c(Cl)cnc(NC(=O)COC(=O)CCc2nc3ccccc3s2)c1Cl,-2,-4,-4,95,1,97
CC[n+]1ccc(C(=O)NCc2ccccc2)cc1,-3,-7,-10,/,1,/
O=C(O)CCC(=O)Nc1ccccc1C(=O)NCCc1ccccc1,-1,56*,-16,98,1,96
COc1ccc(OC)c(C2=NNC(=NCc3ccc4c(c3)OCO4)SC2)c1,2,92*,2,95,1,93
COc1ccc(C(=O)C(CCC(CNC(C)(C)C)C(=O)c2ccc(OC)cc2)CNC(C)(C)C)cc1 (stereo not given),-3,100*,-7,1.2*,1,1.0*
CC(C)NC(=S)N=Nc1c(O)[nH]c2ccc([N+](=O)[O-])cc12,16,8,-64,/,0.8,/
COc1ccc([N+](=O)[O-])cc1NC(=O)C(C)OC(=O)c1ccccn1 (stereo not given),-3,4,-22,/,1,/
O=C(c1ccco1)N1CCN(CCCCOc2ccc(F)cc2)CC1,1,91*,-2,98,1,96
CCNc1nc(NC(N)=S)nc(NC(C)(C)C)n1,-4,-1,-2,/,1,/
Cc1cccc(C(=O)NN2S(=O)(=O)c3ccccc3S2(=O)=O)c1,2,-9,-2,/,1,/
N#CC(C#N)=c1ccc2c(c1)N1C3=C(CCCC3)CC3CCCCC31N=2 (stereo not given),23,99*,24,41,0.8,30
Cc1ccc(-n2c(SCC(=O)Nc3cccc(S(=O)(=O)NC4=NCCCCC4)c3)nc3ccccc3c2=O)cc1,1,-2,-10,87,1,96
O=C(Nc1ccc(N2CCCC2)c(Cl)c1)c1ccc([N+](=O)[O-])cc1,6,-1,-2,89,0.9,85
COCC(C)N=C1NN=C(c2cc(C)n(Cc3ccccc3Cl)c2C)CS1 (stereo not given),-6,64*,-21,/,1.1,/
CN(C)CCOCCSc1ccc(Cl)cc1,-1,98*,-7,97,1,90
CCOC(=O)C1=C(C)NC(=S)NC1c1ccc(-c2ccc(Cl)cc2)o1 (stereo not given),0,63*,2,48,1,34
CCCCNC(=O)C1CC(c2c(Cl)cccc2Cl)=NO1 (stereo not given),-5,-4,-5,19,1.1,32
CCc1ccc2[nH]c(=O)c(CN(Cc3ccccc3)C(=O)Nc3ccccc3OC)cc2c1,-2,64*,-4,44,1,45
COc1cc(/C=N/n2cnnc2)ccc1OCCSc1ccc(C)cc1,-6,55*,-11,95,1.1,93
Cc1cc(Cl)c(OCCCSc2nc(C)cc(=O)[nH]2)c(Br)c1,0,-8,-6,93,1,85
CCOC(=O)C1=C(C)Nc2nnnn2C1c1ccc(OC)c(Br)c1 (stereo not given),-3,91*,-5,100,1,96
CCC(c1nnc(SCC(=O)Nc2cc(Cl)ccc2C#N)n1C1CCCCC1)N(C)C (stereo not given),-3,77*,-13,79,1,85
